The source of these data is ChEMBL document CHEMBL1795344, “Design, synthesis and antitumor evaluation of phenyl N-mustard-quinazoline conjugates” (Bioorg Med Chem, 2011).

Activity calls are given as the source filed them. The rule behind the calls is not given here.

The test system of series [1] is CCRF-CEM. Kind of series: Cytotoxicity against human CCRF-CEM cells after 72 hrs by XTT assay. The series is classed as functional, cell-based. The procedure, abridged:
(§1)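 CCRF-CEM and its Taxol- and vinblastine-resistant sublines were incubated 72 h, then given phenazine methosulfate-XTT for 6 h at 37 °C. Absorbance was read at 450 and 630 nm. IC50 came from median-effect analysis of dose-effect data at six or seven concentrations.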
(In general: Tetrazolium assays rely on reduction of a dye to a coloured formazan, in cell work by metabolically active cells.)

The test system of series [2] is CCRF-CEM. The series is described as follows: Cytotoxicity against human taxol-resistant CCRF-CEM cells after 72 hrs by XTT assay. The class given is functional, cell-based. The procedure, abridged:
as §1

Series [3] relates to CCRF-CEM. Kind of series: Cytotoxicity against human vinblastine-resistant CCRF-CEM cells after 72 hrs by XTT assay. The class given is functional, cell-based. The procedure, abridged: as §1
Series [4] deals with MX1. Kind of series: Cytotoxicity against human MX1 cells after 72 hrs by SRB assay. To be noted: MX1, 72 h. The class given is functional, cell-based. The method, boiled down:
(§2)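 MX-1 and HCT-116 solid tumor cells were exposed 72 h, with growth read by SRB staining on a microplate spectrophotometer. IC50 came from median-effect analysis of dose-effect data at six or seven concentrations.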
For orientation: In SRB staining, fixed cells bind dye roughly in proportion to their protein.

Series [5] concerns HCT-116. The series is described as follows: Cytotoxicity against human HCT116 cells after 72 hrs by SRB assay. The series is classed as functional, cell-based. To be noted: HCT-116, 72 h. The procedure, abridged:
as §2

Series [6] can be described thus: Cytotoxicity against human H1299 cells after 72 hrs by Alamar blue assay. As to conditions: NCI-H1299, 72 h. The class given is functional, cell-based. The procedure, abridged: (§3)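 H1299 and PC3 cells were exposed 72 h, then given Alamar blue for 6 h at 37 °C. Absorbance was read at 570 and 600 nm. IC50 came from median-effect analysis of dose-effect data at six or seven concentrations.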
(The colour change of resazurin is a common sign of viable cells or microbes.)

The subject of series [7] is PC-3. The series is described as follows: Cytotoxicity against human PC3 cells after 72 hrs by Alamar blue assay. The series is classed as functional, cell-based. To be noted: PC-3, 72 h. The procedure, abridged: as §3
Series [8] is described as follows: Cell cycle arrest in human H1299 cells assessed as accumulation at sub G1 phase at 5 uM after 24 hrs using propidium iodide staining by flow cytometry (reference value: 8.8 +/- 6.9%). The series is classed as functional, cell-based. To be noted: NCI-H1299. The procedure, abridged: (§4)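 H1299 cells were exposed 24 h, then trypsinized, PBS-washed and fixed in ice-cold 70% ethanol for 30 min. They were stained with 4 μg/mL propidium iodide in PBS containing 1% Triton X-100 and 0.1 mg/mL RNase A. Cell-cycle distribution was read by flow cytometry.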

Series [9] is described as follows: Cell cycle arrest in human H1299 cells assessed as accumulation at sub G1 phase at 10 uM after 24 hrs using propidium iodide staining by flow cytometry (reference value: 8.8 +/- 6.9%). The class given is functional, cell-based. To be noted: NCI-H1299. The procedure, abridged:
as §4

A short description of series [10]: Cell cycle arrest in human H1299 cells assessed as accumulation at sub G1 phase at 20 uM after 24 hrs using propidium iodide staining by flow cytometry (reference value: 8.8 +/- 6.9%). The class given is functional, cell-based. To be noted: NCI-H1299. The method, boiled down:
as §4

Series [11] is described as follows: Cell cycle arrest in human H1299 cells assessed as accumulation at G1 phase at 5 uM after 24 hrs using propidium iodide staining by flow cytometry (reference value: 44.8 +/- 3%). The class given is functional, cell-based. To be noted: NCI-H1299. The method, boiled down: as §4
The nature of series [12]: Cell cycle arrest in human H1299 cells assessed as accumulation at G1 phase at 10 uM after 24 hrs using propidium iodide staining by flow cytometry (reference value: 44.8 +/- 3%). The class given is functional, cell-based. To be noted: NCI-H1299. The procedure, abridged:
as §4

The nature of series [13]: Cell cycle arrest in human H1299 cells assessed as accumulation at G1 phase at 20 uM after 24 hrs using propidium iodide staining by flow cytometry (reference value: 44.8 +/- 3%). The class given is functional, cell-based. As to conditions: NCI-H1299. The method, boiled down:
as §4

A short description of series [14]: Cell cycle arrest in human H1299 cells assessed as accumulation at S phase at 5 uM after 24 hrs using propidium iodide staining by flow cytometry (reference value: 24.9 +/- 3.3%). The class given is functional, cell-based. To be noted: NCI-H1299. The method, boiled down:
as §4

Series [15] can be described thus: Cell cycle arrest in human H1299 cells assessed as accumulation at S phase at 10 uM after 24 hrs using propidium iodide staining by flow cytometry (reference value: 24.9 +/- 3.3%). The series is classed as functional, cell-based. As to conditions: NCI-H1299. The procedure, abridged:
as §4

The nature of series [16]: Cell cycle arrest in human H1299 cells assessed as accumulation at S phase at 20 uM after 24 hrs using propidium iodide staining by flow cytometry (reference value: 24.9 +/- 3.3%). The class given is functional, cell-based. As to conditions: NCI-H1299. The procedure, abridged: as §4
Series [17] can be described thus: Cell cycle arrest in human H1299 cells assessed as accumulation at G2/M phase at 5 uM after 24 hrs using propidium iodide staining by flow cytometry (reference value: 21.5 +/- 0.6%). The class given is functional, cell-based. As to conditions: NCI-H1299. The method, boiled down:
as §4

A short description of series [18]: Cell cycle arrest in human H1299 cells assessed as accumulation at G2/M phase at 10 uM after 24 hrs using propidium iodide staining by flow cytometry (reference value: 21.5 +/- 0.6%). The class given is functional, cell-based. As to conditions: NCI-H1299. The method, boiled down: as §4
The nature of series [19]: Cell cycle arrest in human H1299 cells assessed as accumulation at G2/M phase at 20 uM after 24 hrs using propidium iodide staining by flow cytometry (reference value: 21.5 +/- 0.6%). The class given is functional, cell-based. As to conditions: NCI-H1299. The method, boiled down: as §4
Series [20] deals with MX1. Kind of series: Antitumor activity against human MX1 cells xenografted in athymic nude Swiss mouse assessed as tumor growth inhibition at 30 mg/kg, iv every two days for three times followed by 35 mg/kg, iv every two days for 5 times relative to control. The series is classed as functional. The arrangement: scale not given: the % may be the effect or the level left.
Series [21] deals with Nucleic Acid. Kind of series: Induction of pEGFP-N1 plasmid DNA interstrand cross-linking at 1 to 20 uM by alkaline agarose gel shift assay. The class given is nucleic-acid assay. The procedure, abridged:
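pEGFP-N1 plasmid DNA (1500 ng) was incubated with compound (1, 10, 20 μM) in 3 mM NaCl/1 mM sodium phosphate pH 7.4/1 mM EDTA for 2 h at 37 °C. It was then BamHI-linearized, ethanol-precipitated and denatured in 0.5 N NaOH-10 mM EDTA. Samples were run on a 0.8% alkaline agarose gel at 4 °C, 18 V for 22 h, stained with ethidium bromide.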

Series [22] relates to PC-3. Kind of series: Anticancer activity against human PC3 cells xenografted in athymic nude Swiss mouse assessed as tumor growth inhibition at 55 mg/kg, iv every two days for six times relative to control. The class given is functional. The arrangement: scale not given: the % may be the effect or the level left.
The subject of series [23] is Mus musculus. The series is described as follows: Toxicity in human MX1 cells xenografted athymic nude Swiss mouse assessed as body weight loss at 30 mg/kg, iv every two days for three times followed by 35 mg/kg, iv every two days for 5 times relative to control. To be noted: in vivo. The series is classed as organism-based.
Series [24] has as its system Mus musculus. The series is described as follows: Toxicity in human PC3 cells xenografted athymic nude Swiss mouse assessed as body weight loss at 55 mg/kg, iv every two days for six times relative to control. As to conditions: in vivo. The arrangement: dose 55 mg/kg, route intravenous. The series is classed as organism-based, PC-3.
Series [25] deals with Mus musculus. The series is described as follows: Toxicity in human MX1 cells xenografted athymic nude Swiss mouse assessed as mouse mortality at 30 mg/kg, iv every two days for three times followed by 35 mg/kg, iv every two days for 5 times. The series is classed as organism-based. As to conditions: in vivo.
In series [26] the test system is Mus musculus. Kind of series: Toxicity in human PC3 cells xenografted athymic nude Swiss mouse assessed as mouse mortality at 55 mg/kg, iv every two days for six times. The class given is organism-based, PC-3. Also noted: dose 55 mg/kg, route intravenous. To be noted: in vivo.
The subject of series [27] is CCRF-CEM. The series is described as follows: Ratio of IC50 for human taxol-resistant CCRF-CEM cells to IC50 for human CCRF-CEM cells. The class given is functional.
In series [28] the test system is CCRF-CEM. Kind of series: Ratio of IC50 for human vinblastine-resistant CCRF-CEM cells to IC50 for human CCRF-CEM cells. The series is classed as functional.
The test system of series [29] is MX1. Kind of series: Antitumor activity against human MX1 cells xenografted in athymic nude Swiss mouse assessed as tumor growth inhibition at 50 and 60 mg/kg, iv every two days for three times followed by 70 mg/kg, iv every two days for two times relative to control. The series is classed as functional. Also noted: scale not given: the % may be the effect or the level left.

The test system of series [30] is Mus musculus. The series is described as follows: Toxicity in human MX1 cells xenografted athymic nude Swiss mouse assessed as body weight loss at 50 and 60 mg/kg, iv every two days for three times followed by 70 mg/kg, iv every two days for two times relative to control. The series is classed as organism-based. As to conditions: in vivo.
The subject of series [31] is Mus musculus. The series is described as follows: Toxicity in human MX1 cells xenografted athymic nude Swiss mouse assessed as mouse mortality at 50 and 60 mg/kg, iv every two days for three times followed by 70 mg/kg, iv every two days for two times. To be noted: in vivo. The series is classed as organism-based.
For series [32], the system named is MX1. Kind of series: Antitumor activity against human MX1 cells xenografted in athymic nude Swiss mouse assessed as tumor growth inhibition at 30 mg/kg, iv every two days for three times followed by 40 mg/kg, iv every two days for 5 times relative to control. The series is classed as functional. The arrangement: scale not given: the % may be the effect or the level left.

Series [33] has as its system Mus musculus. Kind of series: Toxicity in human MX1 cells xenografted athymic nude Swiss mouse assessed as body weight loss at 30 mg/kg, iv every two days for three times followed by 40 mg/kg, iv every two days for 5 times relative to control. The class given is organism-based. To be noted: in vivo.
Series [34] has as its system Mus musculus. The series is described as follows: Toxicity in human MX1 cells xenografted athymic nude Swiss mouse assessed as mouse mortality at 30 mg/kg, iv every two days for three times followed by 40 mg/kg, iv every two days for 5 times. The series is classed as organism-based. To be noted: in vivo.

Turning to `O=C(Nc1ccc(N(CCCl)CCCl)cc1)Nc1ccc2ncnc(Nc3cccc(Cl)c3)c2c1`, the IC50 amounted to 1660 nM in series [1]; 4560 nM in series [2]; 3260 nM in series [3]; 7.84 µM in [4]; 7.46 µM in series [5]; 10.5 µM in series [6]. Further, 10.4 µM corresponded to half-maximal inhibition in series [7] (IC50). In addition, the Activity was 8.9% in series [8]; 7.5% in series [9]; 35.3% in [10]; 30.5% in series [11]; 34.8% in series [12]; 28.3% in series [13]. In addition, the Activity in series [14] came out at 20.6%; in series [15] it was 28.5%; in [16] it was 23.5%; in [17], 40%; in series [18], 29.3%; in series [19], 12.9%. The Activity in [20] was 62%; in series [22] it was 27%; in [23], 3%; in series [24] it was 11%; in series [25], “Non-toxic”; in series [26] it was “Non-toxic”. Moreover, in series [21], the result was Active. Further, the entries for the “Ratio IC50” value in series [27] and in series [28] were 2.75 and 1.96, respectively.
Consider `O=C(Nc1ccc(N(CCCl)CCCl)cc1)Nc1ccc2ncnc(Nc3ccc(F)c(Cl)c3)c2c1`, for which the IC50 in series [1] worked out at 1000 nM; in series [2], 1160 nM; in [3], 1140 nM; in series [4], 5.38 µM; in series [5], 3.36 µM. For the same compound, the Activity was 72% in series [29], 5% in series [30] and “Non-toxic” in series [31]. Besides, the “Ratio IC50” value in [27] came out at 1.16; in [28] it was 1.14.
Turning to `O=C(Nc1ccc(N(CCCl)CCCl)cc1)Nc1ccc2ncnc(Nc3cccc(Cl)c3F)c2c1`, the IC50 in series [1] is 750 nM; in series [2], 1550 nM; in series [3], 1040 nM; in [4], 4.55 µM; in series [5] it was 3.84 µM; in series [6] it was 5.52 µM. This compound also displayed an IC50 in [7] of 6.29 µM. Moreover, the outcome in series [21] was Active. Further, the Activity was 69% in series [22]; 52% in [32]; 6% in series [33]; 6% in series [24]; “Non-toxic” in series [34]; “Non-toxic” in [26]. The “Ratio IC50” value came to 2.07 in series [27] and 1.39 in series [28].

Broadly, the IC50 is the concentration that gives 50% inhibition.
